Data: ChEMBL document CHEMBL1126696, “N-(arylalkyl)farnesylamines: new potent squalene synthetase inhibitors” (J Med Chem, 1993)

Legend:
[1] = molecular target: T1, Squalene synthase (Rattus norvegicus, UniProt Q02769); assay: Inhibitory activity against squalene synthetase in rat liver microsomes; design: species or system Microsome
T1 sequence (Q02769 whole entry): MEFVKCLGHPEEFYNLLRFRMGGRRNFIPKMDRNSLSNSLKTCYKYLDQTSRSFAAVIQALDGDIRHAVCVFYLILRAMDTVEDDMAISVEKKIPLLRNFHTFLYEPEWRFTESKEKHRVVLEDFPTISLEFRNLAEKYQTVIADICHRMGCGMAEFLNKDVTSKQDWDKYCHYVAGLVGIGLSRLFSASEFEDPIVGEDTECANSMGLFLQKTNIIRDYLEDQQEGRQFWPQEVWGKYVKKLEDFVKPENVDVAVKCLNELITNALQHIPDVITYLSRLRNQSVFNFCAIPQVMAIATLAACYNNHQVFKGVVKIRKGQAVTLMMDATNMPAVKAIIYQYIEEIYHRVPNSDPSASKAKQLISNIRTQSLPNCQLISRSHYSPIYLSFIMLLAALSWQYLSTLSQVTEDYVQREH
In short: (§1)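 Rat liver microsomes (about 1 mg/mL protein) were prepared in pH 7.4 phosphate buffer with EDTA and stored at -80 °C. Samples were preincubated at 37 °C under nitrogen for 5 min. Final NADPH was 1.2 mM and MgCl2 5 mM. Tritiated farnesyl pyrophosphate started a 10-min reaction at 37 °C under nitrogen. Products were counted by liquid scintillation. Reactions ran in duplicate at several concentrations across at least four independent assays. IC50 was derived by linear regression of the pooled data.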

[2] = molecular target: T1, Squalene synthase; assay: Tested for inhibitory activity against squalene synthetase in the presence of inorganic pyrophosphate (PPi); in short: as §1

Row | Structure (SMILES) | IC50 [1] | IC50 [2]
1 | CC(C)=CCC/C(C)=C/CC/C(C)=C/COCc1cccnc1 | 33 µM | –
2 | CC(C)=CCC/C(C)=C/CC/C(C)=C/CNCC(C)CC/C=C(\C)CCC=C(C)C (stereo not given) | 1 µM | –
3 | CC(C)=CCC/C(C)=C/CNCc1cccnc1 | 23 µM | –
4 | CCNC/C=C(\C)CC/C=C(\C)CCC=C(C)C | 0.6 µM | –
5 | CCN(C/C=C(\C)CC/C=C(\C)CCC=C(C)C)C/C=C(\C)CC/C=C(\C)CCC=C(C)C | 182 µM | –
6 | CC(C)CCCC(C)CCCC(C)CCNCc1cccnc1 (stereo not given) | 7 µM | –
7 | CC(C)=CCC/C(C)=C/CCC(C)CNCc1cccnc1 (stereo not given) | 23 µM | –
8 | CC(C)=CCC/C(C)=C/CC/C(C)=C/COC/C=C(\C)CC/C=C(\C)CCC=C(C)C | 828 µM | –
9 | CC(C)=CCC/C(C)=C/CC/C(C)=C/CNCc1cccnc1 | 0.05 µM | 0.004 µM
10 | CC(C)=CCC/C(C)=C/CC/C(C)=C/CNCc1ccccc1 | 0.1 µM | 0.01 µM
11 | CC(C)=CCC/C(C)=C/CC/C(C)=C/CNC/C=C(\C)CC/C=C(\C)CCC=C(C)C | 48 µM | –
12 | CCN(C/C=C(\C)CC/C=C(\C)CCC=C(C)C)Cc1cccnc1 | 4.9 µM | –
13 | CC(C)=CCC/C(C)=C/CC/C(C)=C/CNCc1ccncc1 | 0.1 µM | –
